Screening results as filed in PubChem BioAssay.
An excerpt weighted towards active compounds, which were near 1.3% of everything screened.
PAX8 reporter = lowers PAX8-driven luciferase in RMG-I cells | RMG-I TPO-luciferase reporter, SteadyGlo, 24 h | 360,000 compounds, 1.2% hits | AID 652154 | inhibition, % at 12.6 µM;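 active means mean replicate inhibition at least 60% with every replicate also reaching 60%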;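 further: luciferase light reporting Pax8 driven TPO promoter activity; plate controls were median of neutral control wells for no effect and mitoxantrone controls for full effect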
RAD54 inh = inhibitors of human RAD54 branch migration; 360,000 compounds, 0.14% hits; inhibition, % at 10.4 µM; RAD54 Holliday junction branch migration, FAM/BHQ fluorescence; Q92698;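 active means mean normalized replicate activity at least 40 and at least half of replicates scoring 40 or more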;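 further: 0% = median of neutral control wells and 100% = median of positive control wells; inhibitors cause a drop in the FAM fluorescence signal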
FN deposit inh = fibronectin deposition inhibition. AH1F fibroblasts, Alexa488-fibronectin deposition fluorescence, overnight. inhibition, % at 12.6 µM. 350,000 compounds, 0.086% hits;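 active means mean inhibition across replicates of 30% or more, regardless of how many single replicates reach that level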;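 further: positive control wells lacked labelled fibronectin entirely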
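Measured by – fluorescence 485/525 nm · System – AH1F fibroblast monolayer, labelled fibronectin deposition · Amount – 10000 cells per well · Buffer or medium – serum-reduced DMEM (2% serum) · Doses – single dose, pinned · Also added – fluorescent fibronectin at 24 nM final · Schedule – 1 h cell attachment, overnight exposure to compound and label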
RAD52 inh = RAD52 (human) annealing inhibition. P43351. recombinant RAD52 DNA annealing, FRET fluorescence. inhibition, % at 18.7 µM. 360,000 compounds, 0.46% hits. AID 651710;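 active means every replicate showing at least 50% inhibition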
Target sequence (P43351 whole entry, looked up): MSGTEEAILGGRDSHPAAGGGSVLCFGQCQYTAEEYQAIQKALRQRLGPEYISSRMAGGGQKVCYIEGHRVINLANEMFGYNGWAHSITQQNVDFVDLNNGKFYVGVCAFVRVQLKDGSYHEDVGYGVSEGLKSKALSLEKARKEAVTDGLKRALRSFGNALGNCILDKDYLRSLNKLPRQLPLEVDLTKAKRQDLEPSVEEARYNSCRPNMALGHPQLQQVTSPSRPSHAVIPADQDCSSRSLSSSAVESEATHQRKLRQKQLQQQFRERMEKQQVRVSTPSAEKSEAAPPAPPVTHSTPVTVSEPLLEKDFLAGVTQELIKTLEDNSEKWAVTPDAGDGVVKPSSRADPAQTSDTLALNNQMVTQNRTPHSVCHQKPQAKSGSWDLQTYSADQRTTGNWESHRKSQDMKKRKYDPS
The depositor's hits bear a star.

How did CSC1=NCCN1C(=O)COc1ccc2ccccc2c1 do in these assays?
PAX8 reporter: -9; RAD54 inh: -4; FN deposit inh: -5; RAD52 inh: -11

Results for Nc1nc(F)nc2c1ncn2[C@@H]1O[C@H](CO)[C@@H](O)[C@@H]1O ?
PAX8 reporter: 60; RAD54 inh: -8; RAD52 inh: 11

What do the screens show for `CC(=NNC(=S)Nc1ccccc1Cl)c1ccccn1`?
PAX8 reporter: 71*; FN deposit inh: 23; RAD52 inh: -15

How did O=C(CN1C(=O)c2ccccc2S1(=O)=O)c1ccccc1Cl do in these assays?
PAX8 reporter: 90*; RAD54 inh: -12; RAD52 inh: -17

Results for O=C1C=C(N2CCOCC2)c2cccc3cccc1c23 ?
PAX8 reporter: 1; RAD54 inh: 1; FN deposit inh: 3; RAD52 inh: inactive

What do the screens show for `COc1ccc2c3c(n(C)c2c1)[C@H](CO)NCC31CN(Cc2ccc(-c3ccccn3)cc2)C1`?
PAX8 reporter: 2; FN deposit inh: -4; RAD52 inh: 89*

What do the screens show for `C[C@@H]1CCCCO[C@@H](CN(C)Cc2ccc(C(F)(F)F)cc2)[C@H](C)CN([C@@H](C)CO)C(=O)c2cc(NC(=O)Cc3ccccc3)ccc2O1`?
PAX8 reporter: 81*; RAD54 inh: 1

Results for O=C(O)c1ccc(N/N=C/c2c(F)cccc2Cl)cc1 ?
PAX8 reporter: 82*; RAD54 inh: -4; FN deposit inh: -14; RAD52 inh: -16

Results for COc1ccc([Si](C)(C)[C@@H]2[C@@H](CCO)O[C@]3(C(=O)N(Cc4cccc(N5CCOC5=O)c4)c4ccccc43)[C@H]2C)cc1 ?
PAX8 reporter: 102*; RAD54 inh: -3; RAD52 inh: -1

How did C[C@H](CO)N1C[C@H](C)[C@@H](CN(C)C(=O)Nc2ccc3c(c2)OCO3)Oc2cc(C#Cc3ccncc3)ccc2S1(=O)=O do in these assays?
PAX8 reporter: 100*; RAD54 inh: 8; RAD52 inh: 3

What do the screens show for `S=c1[nH]nc(-c2cccs2)n1C1CCCCC1`?
PAX8 reporter: 2; RAD54 inh: -13; FN deposit inh: -5; RAD52 inh: -11

Results for COc1ccc(CN(C)C[C@@H]2Oc3ccc(NS(=O)(=O)c4ccc(OC)cc4)cc3CC(=O)N([C@@H](C)CO)C[C@H]2C)cc1 ?
PAX8 reporter: 0; RAD52 inh: 6

Results for COc1ccc(NC(=O)Nc2ccc3c(c2)C(=O)N([C@H](C)CO)C[C@H](C)[C@H](CN(C)CC2CCCCC2)OCCCC[C@@H](C)O3)cc1 ?
PAX8 reporter: -8; RAD54 inh: -2; RAD52 inh: -4

Results for O=C(NNc1ccccc1[N+](=O)[O-])Nc1ccc(Cl)c(Cl)c1 ?
PAX8 reporter: -2; FN deposit inh: -1; RAD52 inh: -14

What do the screens show for `O=C(c1ccccc1F)N1CC2(C1)[C@@H](c1ccccc1)[C@@H](CO)N2CC1CC1`?
PAX8 reporter: 4; FN deposit inh: 5; RAD52 inh: -2

Results for O=C(Cc1ccccc1)N1CC[C@@H]2[C@H](CO)Nc3ccc(C4=CCCCC4)cc3[C@@H]21 ?
PAX8 reporter: 59; RAD54 inh: -4; FN deposit inh: 24; RAD52 inh: 37

What do the screens show for `O=c1c2c(nc3n1CCCCC3)sc1c(O)c(Br)ccc12`?
RAD54 inh: -1; RAD52 inh: 0

What do the screens show for `C[C@H]1CN([C@@H](C)CO)C(=O)c2c(c3ccccc3n2C)-c2ccccc2CO[C@H]1CN(C)C(=O)Nc1ccc2c(c1)OCO2`?
PAX8 reporter: inconclusive; RAD54 inh: 1; FN deposit inh: -12; RAD52 inh: 8

How did CO[C@@H]1CN(C)C(=O)c2ccc(NC(=O)c3ccccc3F)cc2OC[C@H](C)NC[C@H]1C do in these assays?
PAX8 reporter: 5; RAD54 inh: -12; FN deposit inh: -3; RAD52 inh: 5

Results for COc1ccc(/C=C2\Sc3ccc(C(=O)N4CCN(Cc5ccccc5)CC4)cc3N(C)C2=O)cc1OC ?
PAX8 reporter: 77*; RAD54 inh: -11; FN deposit inh: 21; RAD52 inh: 0

What do the screens show for `C[C@@H]1CN([C@@H](C)CO)C(=O)c2cc(NS(=O)(=O)c3ccc(F)cc3)ccc2O[C@H]1CN(C)Cc1ccc(Oc2ccccc2)cc1`?
PAX8 reporter: 33; RAD54 inh: -3; FN deposit inh: 4; RAD52 inh: -43

What do the screens show for `CCCCCc1cc(=O)oc2c(C(CCN(CC)CC)c3cc(OC)c(OC)c(OC)c3)c(OC)cc(OC)c12` (centres undefined)?
PAX8 reporter: 15; RAD54 inh: 21; FN deposit inh: -11; RAD52 inh: 57*

How did CCc1cc[n+](C2=C([O-])c3ccccc3C(=O)/C2=N\S(=O)(=O)c2cccs2)cc1 do in these assays?
PAX8 reporter: 87*; FN deposit inh: 2; RAD52 inh: -9
